ChEMBL document CHEMBL3244271, “Synthetic sulfur-containing amino acids. Inhibition of transport systems in S37 ascites tumor cells” (J Med Chem, 1978)

Assays:
Type in all cases: cell-based
[1] = system: S37; assay: Inhibition of L-type amino acid transporter-mediated [3H]-L-histidine uptake in mouse S37 cells assessed as residual activity at 5 mM after 2 mins by liquid scintillation counting analysis relative to control
[2] = system: S37; assay: Inhibition of A-type amino acid transporter-mediated [3H]-L-histidine uptake in mouse S37 cells assessed as residual activity at 5 mM after 2 mins by liquid scintillation counting analysis relative to control
[3] = system: S37; assay: Inhibition of L-type amino acid transporter-mediated [3H]-L-histidine uptake in mouse S37 cells assessed as residual activity at 10 mM after 2 mins by liquid scintillation counting analysis relative to control
Summary of the method: (§1)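 Mouse-passaged S37 ascites cells were collected 6-8 days post-transplant, washed three times and resuspended in modified Krebs-Ringer phosphate buffer. L-system uptake used [3H]-L-histidine at 0.1 mM for 2 min at 20 °C. Incubation ended on pouring into chilled buffer, followed by three centrifugations to remove entrained label. Pellet wet weight was recorded, the EtOH lysate was scintillation-counted, and results are % of control, averaging duplicate runs on triplicate samples.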

[4] = system: S37; assay: Inhibition of A-type amino acid transporter-mediated [3H]-L-histidine uptake in mouse S37 cells assessed as residual activity at 10 mM after 2 mins by liquid scintillation counting analysis relative to control
Summary of the method: (§2)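 S37 ascites tumor cells were harvested 6-8 days after transplanting about 0.3 mL of a 1:10 packed-cell suspension. Cells were washed three times in modified Krebs-Ringer phosphate buffer, resuspended, and incubated with [3H]-L-histidine at 10 mM (A system) for 2 min at 20 °C. Uptake was stopped in chilled buffer, and cells were spun, rinsed and weighed wet. Pellets were lysed in 95% EtOH and counted by scintillation. Results are % of control, with duplicate runs on triplicate samples.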

[5] = system: S37; assay: Inhibition of L-type amino acid transporter-mediated [3H]-L-histidine uptake in mouse S37 cells assessed as residual activity after 2 mins by liquid scintillation counting analysis relative to control; summary of the method: as §1
[6] = system: S37; assay: Inhibition of A-type amino acid transporter-mediated [3H]-L-histidine uptake in mouse S37 cells assessed as residual activity after 2 mins by liquid scintillation counting analysis relative to control; summary of the method: as §2

Structure (SMILES) | Activity [1] [%] | Activity [2] [%] | Activity [3] [%] | Activity [4] [%] | other results
N[C@@H](CSCCSC[C@H](N)C(=O)O)C(=O)O | 52 | 70 |  |  | 
CSCC[C@H](N)C(=O)O | 11 | 68 |  |  | 
O=C(O)C1NCCS1 (racemic) |  |  | 63 | 58 | 
CC1N[C@H](C(=O)O)CS1 (stereo partly specified) | 70 | 72 |  |  | 
NC1CCSC1=O (stereo unspecified) |  |  | 96 | 119 | 
CC1(C)N[C@H](C(=O)O)CS1 | 45 | 68 |  |  | 
O=C(O)[C@@H]1CSCCN1 | 51 | 73 |  |  | 
N[C@@H](CS)C(=O)O | 16 | 51 |  |  | 
O=C(O)C1CCSCN1 (racemic) |  |  | 90 | 85 | 
O=C(O)[C@@H]1CSCN1 | 72 | 74 |  |  | 
NC(CCS)C(=O)O (racemic) |  |  | 6 | 55 | 
CCSCC[C@H](N)C(=O)O | 11 | 63 |  |  | 
NC1(C(=O)O)CCSCC1 |  |  |  |  | Activity [5]: 31%; Activity [6]: 81%
